Screening data as filed in PubChem.
Dynein cargo inh: dynein cargo transport inhibition; z-score, hits read low; 0.47% of 220,000 active; 3617.4 mouse cells, GR-EGFP nuclear translocation imaging; test concentration mostly 20 µM; stimulated with dexamethasone, 1 µM; hits give low values;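 active = plate z-score of nuclear minus cytoplasmic receptor signal below a set negative limit, without overly bright fluorescence or cell loss, cut at about -3.5 in these data, passing the limit was not always enough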;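 note: z-score of nuclear minus cytoplasmic ring GR-EGFP intensity difference per well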
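Also added – dexamethasone, 1.0 µM final · Buffer or medium – tet-free, stripped-serum medium · Schedule – induction 48 h, compound 1 h, agonist 30 min · Detection – formaldehyde fixation, Hoechst nuclear stain, 10x automated fluorescence imaging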
Autophagy mod: alters autophagy in cells; MEF GFP-LC3 puncta imaging; test concentration mostly 10 µM; calls only at 10 µM (by protocol); 0.98% of 190,000 active; AID 463193;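 active = percentage of spot-positive cells more than 3 SD above its plate mean, without a fluorescence outlier flag or 80% toxicity; inconclusive = no clear call, values can overlap the other calls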
Insulin prom up: MIN6 insulin promoter up-regulation; 0.3% of 190,000 active; z-score at 5 µM; MIN6 insulin promoter-GFP reporter, high-content imaging; hits give high values; AID 1625;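 active = z-score above 3 at 5 µM with at least 500 cells counted in the well; inconclusive = wells under 500 cells, flagged as cytotoxic or low count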
PERK inhibitor: blocks human PERK kinase. Q9NZJ5. inhibition, % at 5.6 µM. CHO PERK-DD fusion, SEAP luminescence translation reporter. 0.17% of 220,000 active;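 active = inhibition above the mean inhibition of all tested compounds plus 3 SD, set separately per screening campaign, cut at about 2.9% in these data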;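 note: PERK kinase domain activated by AP20187 dimerizer at 100 nM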
Target sequence (Q9NZJ5 whole entry, looked up, the tested form may be a part): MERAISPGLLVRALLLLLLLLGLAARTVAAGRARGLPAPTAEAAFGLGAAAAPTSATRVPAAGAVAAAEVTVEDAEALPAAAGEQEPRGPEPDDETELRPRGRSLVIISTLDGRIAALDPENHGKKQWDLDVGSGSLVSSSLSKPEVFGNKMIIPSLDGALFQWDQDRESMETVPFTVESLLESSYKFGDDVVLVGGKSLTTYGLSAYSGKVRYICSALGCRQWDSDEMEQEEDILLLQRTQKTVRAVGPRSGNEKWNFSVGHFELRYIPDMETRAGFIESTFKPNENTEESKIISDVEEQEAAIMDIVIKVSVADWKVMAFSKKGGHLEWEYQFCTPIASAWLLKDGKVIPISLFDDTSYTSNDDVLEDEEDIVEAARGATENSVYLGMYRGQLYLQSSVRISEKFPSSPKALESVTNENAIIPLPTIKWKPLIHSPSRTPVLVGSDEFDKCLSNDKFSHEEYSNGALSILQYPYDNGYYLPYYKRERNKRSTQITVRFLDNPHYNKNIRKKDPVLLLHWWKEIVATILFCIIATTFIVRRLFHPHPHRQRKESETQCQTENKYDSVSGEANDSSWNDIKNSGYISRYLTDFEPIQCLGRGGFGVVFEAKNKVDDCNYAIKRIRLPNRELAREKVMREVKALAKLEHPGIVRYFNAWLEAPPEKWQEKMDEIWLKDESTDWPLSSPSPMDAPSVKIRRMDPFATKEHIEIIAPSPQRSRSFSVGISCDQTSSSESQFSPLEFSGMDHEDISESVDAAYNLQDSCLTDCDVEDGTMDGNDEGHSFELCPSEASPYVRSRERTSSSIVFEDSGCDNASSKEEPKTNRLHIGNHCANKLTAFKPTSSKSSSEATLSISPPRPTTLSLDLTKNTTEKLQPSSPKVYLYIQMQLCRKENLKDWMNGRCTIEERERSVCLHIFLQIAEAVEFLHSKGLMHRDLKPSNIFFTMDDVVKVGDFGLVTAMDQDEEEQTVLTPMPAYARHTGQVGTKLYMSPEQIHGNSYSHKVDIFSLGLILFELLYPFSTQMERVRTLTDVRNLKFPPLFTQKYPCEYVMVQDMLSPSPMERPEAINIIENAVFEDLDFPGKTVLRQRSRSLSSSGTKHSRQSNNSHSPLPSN
INS promoter inh: TRM-6 insulin promoter activity inhibition; TRM-6 cells, insulin promoter-eGFP reporter, imaging; reporter expression induced with tamoxifen; inhibition, % at 2 µM; 0.9% of 130,000 active;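 active = inhibition above the mean plus 3 SD, with well images judged a real hit on visual review, cut at about 60% in these data, passing the limit was not always enough; inconclusive = inhibition over the cutoff but images rejected on review; inactive = inhibition not above the cutoff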
A number is an active result. Most compounds without a hit are left out; they make up all but 2.1% or so of the library.

Screening CCOC(=O)c1c(C)[nH]c(NC(=O)N2CCOCC2)c1C returned Dynein cargo inh inactive, Autophagy mod inactive, Insulin prom up inactive and PERK inhibitor inactive.
Screening COc1ccc(N(CC(=O)N2CCC(Cc3ccccc3)CC2)S(C)(=O)=O)cc1 returned Dynein cargo inh inactive, Autophagy mod inactive, Insulin prom up inactive and PERK inhibitor inactive.
`COCCn1nnnc1C(c1ccccc1OC)N1CCN(c2ccccc2)CC1` (stereo not given) gave Dynein cargo inh inactive, Autophagy mod active, Insulin prom up inactive and PERK inhibitor inactive.
`O=C(CN1C(=O)S/C(=C/c2cccnc2)C1=O)N1CCOCC1` gave Dynein cargo inh inactive, Autophagy mod inactive, Insulin prom up inactive, PERK inhibitor inactive and INS promoter inh 71.
COP1(=O)C=C[C@H](N(Cc2ccccc2)S(=O)(=O)c2ccccc2[N+](=O)[O-])[C@@H](C)O1 (stereo not given in full) was read as Dynein cargo inh inactive and Insulin prom up inactive.
COc1ccc(CC(=O)NCc2n[nH]c(=S)n2-c2cccc(C)c2)cc1 was read as Dynein cargo inh inactive, Autophagy mod inactive, Insulin prom up inactive, PERK inhibitor inactive and INS promoter inh 71.
`Cc1ccc(S(=O)(=O)N2CCC(C(=O)N3CCC[C@H]3C(=O)NCc3ccccc3)CC2)cc1` gave Dynein cargo inh inactive, Autophagy mod inactive, Insulin prom up inactive, PERK inhibitor inactive and INS promoter inh inactive.
Screening CCN(CC)c1ccc2c(C)c(Cl)c(=O)oc2c1 returned Dynein cargo inh inactive, Autophagy mod inactive, Insulin prom up inactive and PERK inhibitor inactive.
Screening COc1ccc(Cn2nnnc2C(c2cccs2)N2CCOCC2)cc1 (stereo not given) returned Dynein cargo inh inactive, Autophagy mod inactive, Insulin prom up inactive, PERK inhibitor inactive and INS promoter inh 100.
`O=C(CCn1cccc1)NCc1ccc(Cl)cc1` gave Dynein cargo inh inactive, Autophagy mod inactive, Insulin prom up inactive, PERK inhibitor inactive and INS promoter inh inactive.
`CCn1nc(C(=O)OC(C(=O)c2c[nH]c3ccccc23)c2ccccc2)c2ccccc2c1=O` (stereo not given) gave Dynein cargo inh inactive, Autophagy mod inactive, Insulin prom up inactive, PERK inhibitor inactive and INS promoter inh inactive.
Screening COc1ccc2cc3c(N)nn(C(=O)C4CCC(C(C)(C)C)CC4)c3nc2c1 (stereo not given) returned Dynein cargo inh inactive, Autophagy mod inactive, Insulin prom up inactive, PERK inhibitor inactive and INS promoter inh 60.
For C=CCN(CC=C)C(=S)NC(=O)c1ccc(C)c(Br)c1 the results were Dynein cargo inh inactive, Autophagy mod inactive, Insulin prom up inactive, PERK inhibitor inactive and INS promoter inh inactive.
For NNC(=O)c1ccc(CSc2cccc3cccnc23)cc1 the results were Dynein cargo inh inactive, Autophagy mod inactive, Insulin prom up inactive, PERK inhibitor inactive and INS promoter inh inactive.
`CCOc1ccccc1CNC(=O)CCCc1cn(C)c2ccccc12` gave Dynein cargo inh inactive, Autophagy mod active, Insulin prom up inactive, PERK inhibitor inactive and INS promoter inh inactive.
For Cc1ccc(C(=O)n2nc(-c3cccnc3)nc2N)cc1 the results were Dynein cargo inh inactive, Autophagy mod inactive, PERK inhibitor inactive and INS promoter inh inactive.
CCS(=O)(=O)N1Cc2ccccc2CC1C(=O)OCC(=O)Nc1ccc(C)cc1 (stereo not given) was read as Dynein cargo inh inactive, Autophagy mod inactive, Insulin prom up 5.05, PERK inhibitor inactive and INS promoter inh inactive.
`CN(C)C=Nc1ccc2nn(-c3ccccc3)nc2c1` gave Dynein cargo inh inactive, Autophagy mod inactive, Insulin prom up 3.14 and PERK inhibitor inactive.
For COc1cc(NC(=O)c2cc(Cl)ccc2Cl)ccc1-c1cc2ccccc2oc1=O the results were Dynein cargo inh inactive, Autophagy mod active, Insulin prom up inactive, PERK inhibitor inactive and INS promoter inh inactive.
`CC(NCCC(c1ccccc1)c1ccccc1)c1ccccc1` (stereo not given) gave Dynein cargo inh inactive, Autophagy mod active, PERK inhibitor inactive and INS promoter inh inactive.
CC(=O)c1c(OC(=O)c2ccc(C)cc2)c2ccccc2n1C was read as Dynein cargo inh inactive, Autophagy mod inactive, Insulin prom up inactive, PERK inhibitor inactive and INS promoter inh 100.
`Cc1ccc2nc(/C(C#N)=C\c3ccc(Oc4ccc([N+](=O)[O-])cn4)cc3)[nH]c2c1` gave Dynein cargo inh inactive, Autophagy mod inactive, Insulin prom up inactive, PERK inhibitor inactive and INS promoter inh inactive.
For COc1ccccc1NCC(=O)NNC(C)C(=O)Nc1cccc(Cl)c1 (stereo not given) the results were Dynein cargo inh inactive, Autophagy mod active, Insulin prom up inactive, PERK inhibitor inactive and INS promoter inh inactive.
O=c1oc2ccc3ccccc3c2cc1-c1nc2ccccc2o1 was read as Dynein cargo inh inactive, Autophagy mod inactive, PERK inhibitor inactive and INS promoter inh inactive.
Screening O=C(OCCCN1CCOCC1)c1ccc(O)c(O)c1 returned Dynein cargo inh inactive and PERK inhibitor 3.4.
`COc1ccc(CCNCC(=O)Nc2ccccc2C(F)(F)F)cc1` gave Dynein cargo inh inactive, Autophagy mod inactive, Insulin prom up inactive and PERK inhibitor inactive.
`O=C(Oc1ccc(C(=S)N2CCOCC2)cc1)c1ccc(Br)cc1` gave Dynein cargo inh inactive, Autophagy mod inactive, Insulin prom up inactive, PERK inhibitor inactive and INS promoter inh inactive.
`COc1ccc(-c2nnn(CC(=O)N3CCN(c4ccccc4OC)CC3)n2)cc1` gave Dynein cargo inh inactive, Autophagy mod active, PERK inhibitor inactive and INS promoter inh inactive.
Screening Cc1nc2ccc(S(=O)(=O)NCC(=O)N3CCc4ccccc4C3)cc2s1 returned Dynein cargo inh inactive, Autophagy mod inactive, Insulin prom up inactive, PERK inhibitor inactive and INS promoter inh inactive.
CCOC(=O)c1[nH]c2ccccc2c1N=CN(CC)CC was read as Dynein cargo inh inactive, Autophagy mod inactive and PERK inhibitor inactive.
For COc1ccc(-c2oc3ncnc(NCCCN4CCOCC4)c3c2-c2ccc(OC)cc2)cc1 the results were Dynein cargo inh inactive, Autophagy mod inactive, Insulin prom up inactive and PERK inhibitor inactive.
CC(C)CC(c1nnnn1CCc1ccccc1)N1CCC(C(N)=O)CC1 (stereo not given) was read as Dynein cargo inh inactive, Autophagy mod inactive, PERK inhibitor inactive and INS promoter inh 100.0.
Cc1ccc2c(Cl)c(C)c(N3CCCCC3)nc2n1 was read as Dynein cargo inh inactive, Autophagy mod inactive, Insulin prom up inactive, PERK inhibitor inactive and INS promoter inh 83.
COC(=O)c1ccc2c(=O)n(-c3ccccc3F)c(=S)[nH]c2c1 was read as Dynein cargo inh inactive, Autophagy mod inactive, Insulin prom up inactive, PERK inhibitor inactive and INS promoter inh 100.0.
For O=C(NC1CCCCC1)c1nn2c(C(F)(F)F)cc(-c3ccco3)nc2c1Br the results were Dynein cargo inh inactive, Autophagy mod active, Insulin prom up inactive and PERK inhibitor inactive.
`O=C1CCN(c2ccc([N+](=O)[O-])cc2F)CC1` gave Dynein cargo inh inactive, Autophagy mod inactive, Insulin prom up inactive and PERK inhibitor inactive.
